According to ChEMBL document CHEMBL1949585, “Design, synthesis and evaluation of telomerase inhibitory, hTERT repressing, and anti-proliferation activities of symmetrical 1,8-disubstituted amidoanthraquinones” (Eur J Med Chem, 2012):

Tests used:
[1] = Cytotoxicity against human H1299 cells assessed as cell growth at 1 uM after 48 hrs by MTT assay; format: functional; settings: NCI-H1299, 48 h, read-out: Activity
Method in brief: (§1)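 H1299 non-small lung cancer cells were grown in RPMI 1640 with 10% FBS and penicillin/streptomycin at 37 °C in 5% CO2. About 2×10³ cells were seeded per well and held 24 h, then washed with PBS and given fresh medium. Compound, freshly dissolved in DMSO and diluted in complete medium, was added for 48 h. MTT was read at 550 nm after SDS/DMF lysis at 37 °C for 16 h. Values are from three experiments, untreated = 100%, ±SD.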

[2] = Cytotoxicity against human H1299 cells assessed as cell growth at 10 uM after 48 hrs by MTT assay; format: functional; settings: NCI-H1299, 48 h, read-out: Activity; method in brief: as §1
[3] = Cytotoxicity against human H1299 cells assessed as cell growth at 100 uM after 48 hrs by MTT assay; format: functional; settings: NCI-H1299, 48 h, read-out: Activity; method in brief: as §1
HL-60(TB) = test: Cytotoxicity against human HL-60(TB) cells assessed as cell growth at 10 uM relative to control; format: functional; settings: read-out: Activity
Method in brief: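 Tested in the NCI 60 human tumour cell line panel, covering nine cancer cell types, at a single concentration. The value is the mean growth percentage of treated cells, with untreated control cells taken as 100%.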

A549 = test: Cytotoxicity against human A549 cells assessed as cell growth at 10 uM relative to control; format: functional; settings: read-out: Activity
Method in brief: (§2)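 Single-concentration screen in the NCI 60 human tumour cell line panel covering nine cancer types. Values are the mean growth percentage of compound-treated cells, with untreated control cells set as 100%.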

HOP-62 = test: Cytotoxicity against human HOP62 cells assessed as cell growth at 10 uM relative to control; format: functional; settings: read-out: Activity; method in brief: as §2
HOP-92 = test: Cytotoxicity against human HOP92 cells assessed as cell growth at 10 uM relative to control; format: functional; settings: read-out: Activity; method in brief: as §2
NCI-H226 = test: Cytotoxicity against human NCI-H226 cells assessed as cell growth at 10 uM relative to control; format: functional; settings: read-out: Activity; method in brief: as §2
NCI-H23 = test: Cytotoxicity against human NCI-H23 cells assessed as cell growth at 10 uM relative to control; format: functional; settings: read-out: Activity; method in brief: as §2
NCI-H460 = test: Cytotoxicity against human NCI-H460 cells assessed as cell growth at 10 uM relative to control; format: functional; settings: read-out: Activity; method in brief: as §2
NCI-H522 = test: Cytotoxicity against human NCI-H522 cells assessed as cell growth at 10 uM relative to control; format: functional; settings: read-out: Activity; method in brief: as §2
HCC 2998 = test: Cytotoxicity against human HCC2998 cells assessed as cell growth at 10 uM relative to control; format: functional; settings: read-out: Activity; method in brief: as §2
HCT-15 = test: Cytotoxicity against human HCT15 cells assessed as cell growth at 10 uM relative to control; format: functional; settings: read-out: Activity; method in brief: as §2
HT-29 = test: Cytotoxicity against human HT-29 cells assessed as cell growth at 10 uM relative to control; format: functional; settings: read-out: Activity; method in brief: as §2
KM12 = test: Cytotoxicity against human KM12 cells assessed as cell growth at 10 uM relative to control; format: functional; settings: read-out: Activity; method in brief: as §2
SW-620 = test: Cytotoxicity against human SW620 cells assessed as cell growth at 10 uM relative to control; format: functional; settings: read-out: Activity
Method in brief: (§3)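 Run in the NCI 60-cell human tumour panel. Cells were exposed to 10 µM compound, and growth was given as a percentage of untreated control cells set to 100%.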

BT-549 = test: Cytotoxicity against human BT549 cells assessed as cell growth at 10 uM relative to control; format: functional; settings: read-out: Activity; method in brief: as §2
[4] = Cytotoxicity against human Hs 578T cells assessed as cell growth at 10 uM relative to control; format: functional; settings: read-out: Activity; method in brief: as §2
MDA-MB-435 = test: Cytotoxicity against human MDA-MB-435 cells assessed as cell growth at 10 uM relative to control; format: functional; settings: read-out: Activity; method in brief: as §2
MDA-MB-468 = test: Cytotoxicity against human MDA-MB-468 cells assessed as cell growth at 10 uM relative to control; format: functional; settings: read-out: Activity; method in brief: as §2
NCI/ADR-RES = test: Cytotoxicity against human NCI/ADR-RES cells assessed as cell growth at 10 uM relative to control; format: functional; settings: read-out: Activity; method in brief: as §2
T47D = test: Cytotoxicity against human T47D cells assessed as cell growth at 10 uM relative to control; format: functional; settings: read-out: Activity; method in brief: as §3
OVCAR-4 = test: Cytotoxicity against human OVCAR4 cells assessed as cell growth at 10 uM relative to control; format: functional; settings: read-out: Activity; method in brief: as §2
OVCAR-5 = test: Cytotoxicity against human OVCAR5 cells assessed as cell growth at 10 uM relative to control; format: functional; settings: read-out: Activity; method in brief: as §2
OVCAR-8 = test: Cytotoxicity against human OVCAR8 cells assessed as cell growth at 10 uM relative to control; format: functional; settings: read-out: Activity; method in brief: as §2
SK-OV-3 = test: Cytotoxicity against human SKOV3 cells assessed as cell growth at 10 uM relative to control; format: functional; settings: read-out: Activity; method in brief: as §2
[5] = Cytotoxicity against human 786-O cells assessed as cell growth at 10 uM relative to control; format: functional; settings: 786-0, read-out: Activity; method in brief: as §2
A498 = test: Cytotoxicity against human A498 cells assessed as cell growth at 10 uM relative to control; format: functional; settings: read-out: Activity; method in brief: as §2
ACHN = test: Cytotoxicity against human ACHN cells assessed as cell growth at 10 uM relative to control; format: functional; settings: read-out: Activity; method in brief: as §2
CAKI-1 = test: Cytotoxicity against human CAKI-1 cells assessed as cell growth at 10 uM relative to control; format: functional; settings: read-out: Activity; method in brief: as §2
TK-10 = test: Cytotoxicity against human TK10 cells assessed as cell growth at 10 uM relative to control; format: functional; settings: read-out: Activity; method in brief: as §3
UO-31 = test: Cytotoxicity against human UO31 cells assessed as cell growth at 10 uM relative to control; format: functional; settings: read-out: Activity; method in brief: as §3
LOX IMVI = test: Cytotoxicity against human LOXIMVI cells assessed as cell growth at 10 uM relative to control; format: functional; settings: read-out: Activity; method in brief: as §2
M14 = test: Cytotoxicity against human M14 cells assessed as cell growth at 10 uM relative to control; format: functional; settings: read-out: Activity; method in brief: as §2
Malme-3M = test: Cytotoxicity against human MALME-3M cells assessed as cell growth at 10 uM relative to control; format: functional; settings: read-out: Activity; method in brief: as §2
SK-MEL-28 = test: Cytotoxicity against human SK-MEL-28 cells assessed as cell growth at 10 uM relative to control; format: functional; settings: read-out: Activity; method in brief: as §2
SK-MEL-5 = test: Cytotoxicity against human SK-MEL-5 cells assessed as cell growth at 10 uM relative to control; format: functional; settings: read-out: Activity; method in brief: as §2
UACC-257 = test: Cytotoxicity against human UACC257 cells assessed as cell growth at 10 uM relative to control; format: functional; settings: read-out: Activity; method in brief: as §3
DU-145 = test: Cytotoxicity against human DU145 cells assessed as cell growth at 10 uM relative to control; format: functional; settings: read-out: Activity; method in brief: as §2
PC-3 = test: Cytotoxicity against human PC3 cells assessed as cell growth at 10 uM relative to control; format: functional; settings: read-out: Activity; method in brief: as §2
SF-539 = test: Cytotoxicity against human SF539 cells assessed as cell growth at 10 uM relative to control; format: functional; settings: read-out: Activity; method in brief: as §2
SNB-19 = test: Cytotoxicity against human SNB19 cells assessed as cell growth at 10 uM relative to control; format: functional; settings: read-out: Activity; method in brief: as §3
SNB-75 = test: Cytotoxicity against human SNB75 cells assessed as cell growth at 10 uM relative to control; format: functional; settings: read-out: Activity; method in brief: as §3
U-251 = test: Cytotoxicity against human U251 cells assessed as cell growth at 10 uM relative to control; format: functional; settings: read-out: Activity; method in brief: as §3
[6] = Inhibition of human TERT expression in H1299 cells at 10 uM after 24 hrs by secreted alkaline phosphatase reporter gene assay relative to control; values are per cent of control; settings: NCI-H1299

`COC(=O)CNCC(=O)Nc1cccc2c1C(=O)c1c(NC(=O)CNCC(=O)OC)cccc1C2=O` gave a growth at 1 µM [1] of 84%, a growth at 10 µM [2] of 86% and a growth at 100 µM [3] of 68%. It also gave a growth at 10 µM (HL-60(TB)) of 107%, a growth at 10 µM (A549) of 94.3% and a growth at 10 µM (HOP-62) of 108%. For the same compound, the growth at 10 µM (HOP-92) was 75.8%, the growth at 10 µM (NCI-H226) was 84.6% and the growth at 10 µM (NCI-H23) was 95.2%. The growth at 10 µM (NCI-H460) was 95.1%, the growth at 10 µM (NCI-H522) was 96.8% and the growth at 10 µM (HCC 2998) was 106%. For the same compound, the growth at 10 µM (HCT-15) was 94.3%, the growth at 10 µM (HT-29) was 96.3% and the growth at 10 µM (KM12) was 107%. The growth at 10 µM (SW-620) was 109%, the growth at 10 µM (BT-549) was 99.9% and the growth at 10 µM [4] was 104%. It also gave a growth at 10 µM (MDA-MB-435) of 102%, a growth at 10 µM (MDA-MB-468) of 83.8% and a growth at 10 µM (NCI/ADR-RES) of 92.9%. It also gave a growth at 10 µM (T47D) of 83.8%, a growth at 10 µM (OVCAR-4) of 87.7% and a growth at 10 µM (OVCAR-5) of 106%. The growth at 10 µM (OVCAR-8) was 96.3%, the growth at 10 µM (SK-OV-3) was 104% and the growth at 10 µM [5] was 103%. The growth at 10 µM (A498) was 85.2%, the growth at 10 µM (ACHN) was 90.7% and the growth at 10 µM (CAKI-1) was 83.8%. It also gave a growth at 10 µM (TK-10) of 84.9%, a growth at 10 µM (UO-31) of 88.9% and a growth at 10 µM (LOX IMVI) of 88.2%. It also gave a growth at 10 µM (M14) of 113%, a growth at 10 µM (Malme-3M) of 102% and a growth at 10 µM (SK-MEL-28) of 127%. The growth at 10 µM (SK-MEL-5) was 94.3%, the growth at 10 µM (UACC-257) was 92.4% and the growth at 10 µM (DU-145) was 107%. It also gave a growth at 10 µM (PC-3) of 76.6%, a growth at 10 µM (SF-539) of 91.9% and a growth at 10 µM (SNB-19) of 95.3%. It also gave a growth at 10 µM (SNB-75) of 89.9%, a growth at 10 µM (U-251) of 93.7% and a level, % of control [6] of 93%.
